Experiments:
[1] = biological target: Hepatocyte growth factor receptor (Homo sapiens, UniProt P08581); assay: Inhibition of cMet by HTRF assay
[2] = biological target: Vascular endothelial growth factor receptor 2 (Homo sapiens, UniProt P35968); assay: Inhibition of phosphorylated KDR by HTRF assay
Procedure, shortened: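 HTRF assay against KDR kinase with 10-point serial dilution. ATP at two-thirds of the experimentally determined Km (Eadie-Hofstee and Lineweaver-Burke). Ki derived from the IC50.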

[3] = Inhibition of IGFR
[4] = biological target: Hepatocyte growth factor receptor c-Met (Mus musculus) (UniProt P16056); assay: Inhibition of human recombinant HGF-mediated cMet phosphorylation in mouse CT26 cells
A-431 = assay: Cytotoxicity against human A431 cells; type: functional, cell-based
[5] = Selectivity of cMet over KDR
[6] = Selectivity of cMet over RON

| Ki [1] [nM] | Ki [2] [nM] | Structure (SMILES) | also measured |
| --- | --- | --- | --- |
| 17 | > 3000 | COc1cc2c(Oc3ccc(-c4cnc(Cc5ccc(F)cc5)n(C)c4=O)cc3F)ccnc2cc1OCCCN1CCOCC1 | Ki [3]: 860 nM; IC50 [4]: 196 nM |
| – | 382 | COc1cc2nccc(Oc3ccc(-c4cnc(Nc5ccc(F)cc5)n(C)c4=O)cc3F)c2cc1OC | Ki [3]: 70 nM |
| 72 | – | COc1cc2nccc(Oc3ccc(-c4cnc(C(N)c5ccccc5)n(C)c4=O)cc3F)c2cc1OC (centres undefined) | – |
| – | – | COc1cc2nccc(Oc3ccc(NC(=S)NC(=O)Cc4ccccc4)cc3F)c2cc1OC | IC50 (A-431): 8.7 nM |
| 201 | 56 | COc1cc2nccc(Oc3ccc(-c4ccc(Cc5ccccc5)nn4)cc3F)c2cc1OC | – |
| 9.2 | – | COc1cc2c(Oc3ccc(-c4cnc(Cc5ccccc5)n(C)c4=O)cc3F)ccnc2cc1OCCCN1CCN(C)CC1 | – |
| 89 | – | COc1cc2nccc(Oc3ccc4cc(NC(=O)Cc5ccccc5)ccc4c3)c2cc1OC | Selectivity ratio [5]: 9; Selectivity ratio [6]: 3 |
